Assay results taken from ChEMBL document CHEMBL3244404, “Effect of sulfur substitution for the noncarbonyl oxygen in hemicholinium-3 and acetyl-seco-hemicholinium-3. Synthesis, biological activity, and structure-toxicity relationships” (J Med Chem, 1977).

How the values were obtained:
Conditions in all cases: in vivo
Mus musculus [1] = assay: Toxicity in ip dosed CD-1 mouse assessed as loss of righting response; assay type: organism-based
Procedure, shortened: (§1)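 Compounds dissolved in normal saline (0.9% NaCl) and injected ip into mice. Signs were recorded as they appeared after dosing. Animals that died were autopsied immediately, with lungs and peritoneal cavity examined for excess fluid and heart and small intestine observed.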

[2] = Toxicity in ip dosed CD-1 mouse assessed as mortality in presence of 20 mg/kg, ip choline; assay type: organism-based; design: dose 20 mg/kg, route intraperitoneal
Mus musculus [3] = assay: Toxicity in ip dosed CD-1 mouse assessed as respiratory difficulties; assay type: organism-based; procedure, shortened: as §1
Mus musculus [4] = assay: Toxicity in ip dosed CD-1 mouse assessed as increase in peristalsis of the small intestine; assay type: organism-based; procedure, shortened: as §1
Mus musculus [5] = assay: Toxicity in ip dosed CD-1 mouse assessed as cardiac contractions; assay type: organism-based; procedure, shortened: as §1
Mus musculus [6] = assay: Toxicity in ip dosed CD-1 mouse assessed as excess fluids in lungs and peritoneal cavity; assay type: organism-based; procedure, shortened: as §1
Mus musculus [7] = assay: Toxicity in ip dosed CD-1 mouse assessed as mild to moderate ataxia; assay type: organism-based; procedure, shortened: as §1
[8] = Toxicity in ip dosed CD-1 mouse assessed as mortality in presence of 0.2 mg/kg, ip neostigmine; assay type: organism-based; design: dose 0.2 mg/kg, route intraperitoneal
Mus musculus [9] = assay: Toxicity in ip dosed CD-1 mouse assessed as exophthalmos; assay type: organism-based; procedure, shortened: as §1
Mus musculus [10] = assay: Toxicity in ip dosed CD-1 mouse assessed as SLUD syndrome; assay type: organism-based; procedure, shortened: as §1
Mus musculus [11] = assay: Toxicity in ip dosed CD-1 mouse assessed as clonic convulsions; assay type: organism-based; procedure, shortened: as §1
Mus musculus [12] = assay: Ratio of HC-3 LD50 to compound LD50 in CD-1 mouse; assay type: ADME, organism-based
Procedure, shortened: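 Mice received the compounds ip, dissolved in normal saline (0.9% NaCl). Deaths were scored to derive the ip LD50 in mg/kg with 95% confidence limits. Each LD50 was also expressed as a ratio to that of HC-3. Signs were recorded in the animals that died, and immediate autopsy examined the heart, intestine, lungs and peritoneal cavity.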

With `C[N+]1(C)CCOC(O)(c2ccc(-c3ccc(C4(O)C[N+](C)(C)CCO4)cc3)cc2)C1.[Br-].[Br-]` (configuration not stated) as the molecule, how does the Activity (Mus musculus [1]) read?
The Activity was “Toxic”.

And the mortality [2]?
Its mortality is 15%.

And the Activity (Mus musculus [3])?
The Activity was “Toxic”.

What about the Activity (Mus musculus [4]) of the same molecule?
Its Activity is “Toxic”.

And the Activity (Mus musculus [5])?
Its Activity is “Non-toxic”.

And the Activity (Mus musculus [6])?
Its Activity is “Non-toxic”.

What about the Activity (Mus musculus [7]) of the same molecule?
Its Activity is “Toxic”.

What about the mortality [8] of the same molecule?
Its mortality is 90%.

What about the Activity (Mus musculus [9]) of the same molecule?
The Activity was “Toxic”.

What about the Activity (Mus musculus [10]) of the same molecule?
The Activity was “Toxic”.

What about the Activity (Mus musculus [11]) of the same molecule?
The Activity was “Toxic”.

What does the source list for `CC(=O)OCC[N+](C)(C)CC(=O)c1ccc(-c2ccc(C(=O)C[N+](C)(C)CCOC(C)=O)cc2)cc1.[Br-].[Br-]`?
Activity (Mus musculus [1]): Toxic; mortality [2]: 0%; Activity (Mus musculus [3]): Toxic; Activity (Mus musculus [4]): Toxic; Activity (Mus musculus [5]): Non-toxic; Ratio (Mus musculus [12]): 1; Activity (Mus musculus [6]): Non-toxic; Activity (Mus musculus [7]): Toxic; mortality [8]: 80%; Activity (Mus musculus [9]): Toxic; Activity (Mus musculus [10]): Toxic; Activity (Mus musculus [11]): Toxic

Which results are given for `CC(=O)SCC[N+](C)(C)CC(=O)c1ccc(-c2ccc(C(=O)C[N+](C)(C)CCSC(C)=O)cc2)cc1.[Br-].[Br-]`?
Activity (Mus musculus [1]): Toxic; mortality [2]: 40%; Activity (Mus musculus [3]): Toxic; Activity (Mus musculus [4]): Toxic; Activity (Mus musculus [5]): Non-toxic; Ratio (Mus musculus [12]): 1; Activity (Mus musculus [6]): Non-toxic; Activity (Mus musculus [7]): Toxic; mortality [8]: 30%; Activity (Mus musculus [9]): Toxic; Activity (Mus musculus [10]): Toxic; Activity (Mus musculus [11]): Toxic

Which Activity (Mus musculus [1]) does the source give for `C[N+](C)(CCS)CC(=O)c1ccc(-c2ccc(C(=O)C[N+](C)(C)CCS)cc2)cc1.[Br-].[Br-]` here?
Its Activity is “Toxic”.

What about the mortality [2] of the same molecule?
The mortality was 10%.

What about the Activity (Mus musculus [3]) of the same molecule?
The Activity was “Toxic”.

What about the Activity (Mus musculus [4]) of the same molecule?
Its Activity is “Toxic”.

What about the Activity (Mus musculus [5]) of the same molecule?
Its Activity is “Non-toxic”.

What about the Ratio (Mus musculus [12]) of the same molecule?
Its Ratio is 226.

And the Activity (Mus musculus [6])?
Its Activity is “Non-toxic”.

And the Activity (Mus musculus [7])?
Its Activity is “Toxic”.

What about the mortality [8] of the same molecule?
The mortality was 70%.

What about the Activity (Mus musculus [9]) of the same molecule?
The Activity was “Toxic”.

And the Activity (Mus musculus [10])?
Its Activity is “Toxic”.

And the Activity (Mus musculus [11])?
Its Activity is “Toxic”.
